Measurements reported in ChEMBL document CHEMBL1124612, “Synthesis and structure-activity relationships of a series of anxioselective pyrazolopyridine ester and amide anxiolytic agents” (J Med Chem, 1989).
The source made the active and inactive calls. The rule behind the calls is not given here.

Legend:
Rattus norvegicus [1] = test: Minimum effective dose (ip) tested for its anxiolytic activity in rat using the shock-induced suppression of drinking (SSD) test; NS is No Significant activity at 25 mg/Kg; type: functional, organism-based
How it was run: (§1)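 Shock-induced suppression of drinking (Vogel-type conflict) in rats, with compounds given intraperitoneally at one or more dose levels, 8 rats per dose. MED is the lowest dose giving a significant increase (p < 0.05, Student's t test) in the mean number of shocks taken versus vehicle control.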

[2] = target: GABA-A receptor; anion channel; test: Inhibition of [3H]flunitrazepam binding to GABA-A benzodiazepine receptor of rat cerebral cortex; type: tissue-based
Rattus norvegicus [3] = test: Minimum effective dose (po) tested for its anxiolytic activity in rat using the shock-induced suppression of drinking (SSD) test.; type: functional; conditions: read-out: MED
How it was run: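 Rats (n = 8 per dose) were dosed orally at one or more levels and then run in the shock-induced suppression of drinking conflict test. MED is the dose producing a significant rise (p < 0.05, Student's t test) in mean shocks accepted relative to vehicle-treated controls.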

[4] = system: GABA-A receptor; anion channel; test: Inhibition of [3H]flunitrazepam binding to GABA-A benzodiazepine receptor of rat cerebral cortex at 500 nM; type: tissue-based
How it was run: (§2)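 Rat cerebral cortex membranes were incubated with [3H]flunitrazepam in the presence of the test agent at a single concentration (nM), run in triplicate with under 7% variation between values. Binding is reported as % inhibition of [3H]flunitrazepam binding.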

Rattus norvegicus [5] = test: Minimum effective dose (ip) tested for its anxiolytic activity in rat using the shock-induced suppression of drinking (SSD) test.; type: functional; conditions: read-out: MED; how it was run: as §1
[6] = target: T1, GABA-A receptor; anion channel (Rattus norvegicus) (UniProt O09028+P15431+P18506+P18508+P19969+P20236+P23574+P23576+P28471+P28473+P30191+P62813+P63079+P63138+Q91ZM7+Q9ES14); test: Displacement of [3H]flunitrazepam from GABA-A benzodiazepine receptor of rat cerebral cortex at 500 nM; type: tissue-based; how it was run: as §2
Rattus norvegicus [7] = test: Minimum effective dose (ip) tested for its anxiolytic activity in rat using the shock-induced suppression of drinking (SSD) test; NS is No Significant activity at 50 mg/Kg; type: functional, organism-based; how it was run: as §1
[8] = target: T1, GABA-A receptor; anion channel (Rattus norvegicus); test: Displacement of [3H]flunitrazepam from GABA-A benzodiazepine receptor of rat cerebral cortex at 5000 nM; type: tissue-based; how it was run: as §2
[9] = system: GABA-A receptor; anion channel; test: Inhibition of [3H]flunitrazepam binding to GABA-A benzodiazepine receptor of rat cerebral cortex (Not Significant at 5000 nM); type: tissue-based; how it was run: as §2

SMILES | IC50 [2] [nM] | minimal effective dose (Rattus norvegicus [3]) [mg/kg] | other results
CCOC(=O)c1c(C)nc2c(cnn2Cc2ccccc2)c1N | 156 |  | MED (Rattus norvegicus [1]): inactive
C=CCN(C)C(=O)c1cnc2c(cnn2CCC#CC)c1N |  | 12.5 | IC50 [4]: Not Active
CCCCCn1ncc2c(N)c(C(=O)OCCC)c(C)nc21 | 50 |  | minimal effective dose (Rattus norvegicus [5]): 25 mg/kg
CCCCCn1ncc2c(N)c(C(=O)NCC3CC3)cnc21 | 35 | 6.3 | 
CCCCNc1c(C(=O)OCC)c(C)nc2c1cnn2CC [TRACAZOLATE] |  | 40 | 
CCCCCn1ncc2c(N)c(C(=O)NCCC)cnc21 | 89 | 25 | 
C=CCNC(=O)c1cnc2c(cnn2CCCCC)c1NCCCC |  |  | NS (Rattus norvegicus [1]): inactive; IC50 [4]: Not Active
CCCCCn1ncc2c(N)c(C(=O)N3CCCC3)cnc21 |  |  | minimal effective dose (Rattus norvegicus [5]): 50 mg/kg; IC50 [4]: Not Active
C=CCOC(=O)c1cnc2c(cnn2CCC(C)C)c1N | 5.7 |  | minimal effective dose (Rattus norvegicus [5]): 25 mg/kg
CCCCCn1ncc2c(N)c(C(=O)OCC)c(C)nc21 | 58 | 50 | 
CCCn1ncc2c(N)c(C(=O)OCC)c(C)nc21 | 410 |  | minimal effective dose (Rattus norvegicus [5]): 80 mg/kg
CCCCCn1ncc2c(N)c(C(=O)OCC(C)C)c(C)nc21 |  |  | inhibition [6]: 55%; MED (Rattus norvegicus [1]): inactive
C=CCCOC(=O)c1c(C)nc2c(cnn2CCCCC)c1N | 174 |  | MED (Rattus norvegicus [7]): inactive
CC#CCCn1ncc2c(N)c(C(=O)OCC3CC3)c(C)nc21 | 315 | 12.5 | 
CCCCCn1ncc2c(N)c(C(N)=O)cnc21 | 2450 | 12.5 | 
CCCCCn1ncc2c(O)c(C(=O)OCC)c(C)nc21 |  |  | minimal effective dose (Rattus norvegicus [7]): inactive; IC50 [4]: Not Active
C=CCOC(=O)c1c(C)nc2c(cnn2CC=C)c1N | 112 | 25 | 
C=C(C)COC(=O)c1c(C)nc2c(cnn2CCCCC)c1N | 69 |  | MED (Rattus norvegicus [1]): inactive
C=CCNC(=O)c1cnc2c(cnn2CCCCC)c1N | 28 | 12.5 | 
C=CCOC(=O)c1c(C)nc2c(cnn2CCCCC)c1N | 21 | 25 | 

SMILES | IC50 [2] [nM] | minimal effective dose (Rattus norvegicus [3]) [mg/kg] | other results
CCOC(=O)c1c(C)nc2c(cnn2CCC(C)C)c1N | 39 | 100 | 
CCCCCn1ncc2c(N)c(C(=O)N3CCC3)cnc21 | 137 | 50 | 
CCOC(=O)c1c(C)nc2c(cnn2CCCC(C)(C)C)c1N | 404 |  | NS (Rattus norvegicus [1]): inactive
CCCCCn1ncc2c(N)cc(C)nc21 |  |  | minimal effective dose (Rattus norvegicus [7]): inactive; inhibition [8]: 13%
CCCCCn1ncc2c(N)c(C(=O)N(C)CCC)cnc21 |  | 6.3 | IC50 [4]: Not Active
CCCCn1ncc2c(N)c(C(=O)OCC)c(C)nc21 | 50 | 40 | 
CCCCCn1ncc2c(N)c(C(=O)OCc3ccccc3)c(C)nc21 | 100 |  | MED (Rattus norvegicus [1]): inactive
C=CCNC(=O)c1cnc2c(cnn2CCC#CC)c1NC(=O)CC |  | 1.6 | inhibition [6]: 28%
CCOC(=O)c1c(C)nc2c(c(C)nn2CC)c1N |  |  | MED (Rattus norvegicus [1]): inactive; IC50 [9]: Not Active
CCCCCn1ncc2c(N)c(C(=O)NCCCC)cnc21 | 80 | 50 | 
CCCCCn1ncc2c(N)c(C(=O)NC(C)C)cnc21 | 414 |  | minimal effective dose (Rattus norvegicus [5]): 25 mg/kg
CCOC(=O)c1c(C)nc2c(cnn2CCC(C)(C)C)c1N |  |  | inhibition [6]: 38%; minimal effective dose (Rattus norvegicus [7]): inactive
C=CCN(C)C(=O)c1cnc2c(cnn2CCCCC)c1N |  | 12.5 | IC50 [4]: Not Active
CC#CCCn1ncc2c(N)c(C(=O)NCCC)cnc21 | 500 | 6.3 | 
CCCCCn1ncc2c(N)c(C(=O)NC)cnc21 | 354 | 12.5 | 
CNC1=Nc2ccc(Cl)cc2C(c2ccccc2)=[N+]([O-])C1 [CHLORDIAZEPOXIDE] | 330 | 10 | 
CCCCCn1ncc2c(N)c(C(=O)NOCC)cnc21 | 531 | 12.5 | 
CC#CCCn1ncc2c(N)c(C(=O)NCC3CC3)cnc21 | 271 | 3.1 | 
C#CCCCn1ncc2c(N)c(C(=O)OCC3CC3)c(C)nc21 | 22 | 12.5 | 
C#CCCCn1ncc2c(N)c(C(=O)OCC)c(C)nc21 | 31 | 25 | 
